Assay results as given in ChEMBL document CHEMBL4689842, “EUbOPEN Chemogenomics Library wave 1” (2021).

Tested on: Fibroblast
Test: Multiplex assay against human fibroblast
Type: toxicity, cell-based
Method in brief: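 With compound added, live cells were imaged on a CQ1 microscope at 37°C and 5% CO2; staining with Hoechst33342, BioTracker Green Microtubule Cytoskeleton Dye, MitoTracker Red and Annexin V Alexa Fluor 680 had been done at seeding. The CellPathfinder machine-learning gating scheme split cells into Hoechst high-intensity objects or normal cells, normal cells into healthy, pyknosed or fragmented nuclei, and pyknosed cells into mitotic or apoptotic. The tubulin, mitochondrial-mass and membrane-permeability phenotypes are per cents of healthy-nucleus cells.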

[1] = 12 h, 1 µM, compound concentration 1 uM, replicate 1
[2] = 12 h, 1 µM, compound concentration 1 uM, replicate 2
[3] = 12 h, 10 µM, compound concentration 10 uM, replicate 1
[4] = 12 h, 10 µM, compound concentration 10 uM, replicate 2
[5] = 24 h, 1 µM, compound concentration 1 uM, replicate 1
[6] = 24 h, 1 µM, compound concentration 1 uM, replicate 2
[7] = 24 h, 10 µM, compound concentration 10 uM, replicate 1
[8] = 24 h, 10 µM, compound concentration 10 uM, replicate 2
[9] = 48 h, 1 µM, compound concentration 1 uM, replicate 1
[10] = 48 h, 1 µM, compound concentration 1 uM, replicate 2
[11] = 48 h, 10 µM, compound concentration 10 uM, replicate 1
[12] = 48 h, 10 µM, compound concentration 10 uM, replicate 2

C=CC(=O)Nc1ccc2ncnc(Nc3ccc(OCc4cccc(F)c4)c(Cl)c3)c2c1.Cc1ccc(S(=O)(=O)O)cc1
Population Apoptotic (%) [1]: 53% | Population Fragmented Nuclei (%) [1]: 25% | Population Healthy Nuclei (%) [1]: 37% | Population Hoechst High Intensity Objects (%) [1]: 7% | Population Membrane Permeable-Phenotype (%) [1]: 28% | Population Mitochondria Different-Phenotype (%) [1]: 9% | Population Mitotic Cells (%) [1]: 46% | Population Normal (%) [1]: 92% | Population Pyknosed Nuclei (%) [1]: 36% | Population Tubulin-Different-Phenotype (%) [1]: 26% | Total Cell Count [1]: 120 | Population Apoptotic (%) [2]: 50% | Population Fragmented Nuclei (%) [2]: 6% | Population Healthy Nuclei (%) [2]: 84% | Population Hoechst High Intensity Objects (%) [2]: 5% | Population Membrane Permeable-Phenotype (%) [2]: 3% | Population Mitotic Cells (%) [2]: 50% | Population Normal (%) [2]: 94% | Population Pyknosed Nuclei (%) [2]: 8% | Population Tubulin-Different-Phenotype (%) [2]: 29% | Total Cell Count [2]: 77 | Population Apoptotic (%) [3]: 77% | Population Fragmented Nuclei (%) [3]: 27% | Population Healthy Nuclei (%) [3]: 38% | Population Hoechst High Intensity Objects (%) [3]: 15% | Population Membrane Permeable-Phenotype (%) [3]: 15% | Population Mitochondria Different-Phenotype (%) [3]: 7% | Population Mitotic Cells (%) [3]: 22% | Population Normal (%) [3]: 84% | Population Pyknosed Nuclei (%) [3]: 33% | Population Tubulin-Different-Phenotype (%) [3]: 27% | Total Cell Count [3]: 122 | Population Apoptotic (%) [4]: 75% | Population Fragmented Nuclei (%) [4]: 14% | Population Healthy Nuclei (%) [4]: 79% | Population Hoechst High Intensity Objects (%) [4]: 10% | Population Membrane Permeable-Phenotype (%) [4]: 4% | Population Mitochondria Different-Phenotype (%) [4]: 22% | Population Mitotic Cells (%) [4]: 25% | Population Normal (%) [4]: 89% | Population Pyknosed Nuclei (%) [4]: 6% | Population Tubulin-Different-Phenotype (%) [4]: 16% | Total Cell Count [4]: 69 | Population Apoptotic (%) [5]: 65% | Population Fragmented Nuclei (%) [5]: 26% | Population Healthy Nuclei (%) [5]: 42% | Population Hoechst High Intensity Objects (%) [5]: 9% | Population Membrane Permeable-Phenotype (%) [5]: 31% | Population Mitochondria Different-Phenotype (%) [5]: 2% | Population Mitotic Cells (%) [5]: 34% | Population Normal (%) [5]: 90% | Population Pyknosed Nuclei (%) [5]: 31% | Population Tubulin-Different-Phenotype (%) [5]: 40% | Total Cell Count [5]: 123 | Population Apoptotic (%) [6]: 55% | Population Fragmented Nuclei (%) [6]: 4% | Population Healthy Nuclei (%) [6]: 84% | Population Hoechst High Intensity Objects (%) [6]: 5% | Population Membrane Permeable-Phenotype (%) [6]: 2% | Population Mitochondria Different-Phenotype (%) [6]: 8% | Population Mitotic Cells (%) [6]: 44% | Population Normal (%) [6]: 94% | Population Pyknosed Nuclei (%) [6]: 10% | Population Tubulin-Different-Phenotype (%) [6]: 33% | Total Cell Count [6]: 90 | Population Apoptotic (%) [7]: 61% | Population Fragmented Nuclei (%) [7]: 31% | Population Healthy Nuclei (%) [7]: 39% | Population Hoechst High Intensity Objects (%) [7]: 8% | Population Membrane Permeable-Phenotype (%) [7]: 37% | Population Mitochondria Different-Phenotype (%) [7]: 9% | Population Mitotic Cells (%) [7]: 38% | Population Normal (%) [7]: 91% | Population Pyknosed Nuclei (%) [7]: 28% | Population Tubulin-Different-Phenotype (%) [7]: 48% | Total Cell Count [7]: 118 | Population Apoptotic (%) [8]: 53% | Population Fragmented Nuclei (%) [8]: 12% | Population Healthy Nuclei (%) [8]: 69% | Population Hoechst High Intensity Objects (%) [8]: 6% | Population Membrane Permeable-Phenotype (%) [8]: 14% | Population Mitochondria Different-Phenotype (%) [8]: 24% | Population Mitotic Cells (%) [8]: 46% | Population Normal (%) [8]: 93% | Population Pyknosed Nuclei (%) [8]: 18% | Population Tubulin-Different-Phenotype (%) [8]: 32% | Total Cell Count [8]: 77 | Population Apoptotic (%) [9]: 64% | Population Fragmented Nuclei (%) [9]: 34% | Population Healthy Nuclei (%) [9]: 48% | Population Hoechst High Intensity Objects (%) [9]: 8% | Population Membrane Permeable-Phenotype (%) [9]: 28% | Population Mitochondria Different-Phenotype (%) [9]: 0% | Population Mitotic Cells (%) [9]: 35% | Population Normal (%) [9]: 91% | Population Pyknosed Nuclei (%) [9]: 16% | Population Tubulin-Different-Phenotype (%) [9]: 26% | Total Cell Count [9]: 112 | Population Apoptotic (%) [10]: 50% | Population Fragmented Nuclei (%) [10]: 31% | Population Healthy Nuclei (%) [10]: 65% | Population Hoechst High Intensity Objects (%) [10]: 14% | Population Membrane Permeable-Phenotype (%) [10]: 18% | Population Mitochondria Different-Phenotype (%) [10]: 8% | Population Mitotic Cells (%) [10]: 50% | Population Normal (%) [10]: 85% | Population Pyknosed Nuclei (%) [10]: 2% | Population Tubulin-Different-Phenotype (%) [10]: 41% | Total Cell Count [10]: 106 | Population Apoptotic (%) [11]: 81% | Population Fragmented Nuclei (%) [11]: 40% | Population Healthy Nuclei (%) [11]: 50% | Population Hoechst High Intensity Objects (%) [11]: 18% | Population Membrane Permeable-Phenotype (%) [11]: 17% | Population Mitochondria Different-Phenotype (%) [11]: 9% | Population Mitotic Cells (%) [11]: 18% | Population Normal (%) [11]: 81% | Population Pyknosed Nuclei (%) [11]: 8% | Population Tubulin-Different-Phenotype (%) [11]: 49% | Total Cell Count [11]: 154 | Population Apoptotic (%) [12]: 100% | Population Fragmented Nuclei (%) [12]: 22% | Population Healthy Nuclei (%) [12]: 76% | Population Hoechst High Intensity Objects (%) [12]: 11% | Population Membrane Permeable-Phenotype (%) [12]: 12% | Population Mitochondria Different-Phenotype (%) [12]: 3% | Population Mitotic Cells (%) [12]: 0% | Population Normal (%) [12]: 88% | Population Pyknosed Nuclei (%) [12]: 1% | Population Tubulin-Different-Phenotype (%) [12]: 6% | Total Cell Count [12]: 86
